Consider 17 compounds from ChEMBL document CHEMBL1641563, “Synthesis and antihyperglycemic activity of phenolic C-glycosides” (2011).

Holding throughout (assay type): functional
The subject of test [1] is Rattus norvegicus. Nature of the test: Antihyperglycemic activity against streptozotocin-induced Sprague-Dawley albino rat diabetic model assessed as area under the 0 to 24 hrs blood glucose response curve (0-24 hrs AUC) at 25 mg/kg, po after 48 hrs by glucometer. In a few lines: (§1)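 Male Sprague–Dawley rats, fasted overnight, received STZ 60 mg/kg ip in 0.1 M citrate pH 4.5. Rats with glucose 140–270 mg/dl at 48 h were used, n = 5 per group. Compound was given at 25 mg/kg orally in 1.0% gum acacia, with vehicle controls, and a sucrose load of 2.5 g/kg followed 30 min later. Glucose was read by glucometer at 1–6 h and 24 h. Percent activity came from AUC versus control, with Dunnett's test.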

In test [2] the test system is Rattus norvegicus. As to the kind of experiment: Antihyperglycemic activity against streptozotocin-induced Sprague-Dawley albino rat diabetic model assessed as area under the 0 to 5 hrs blood glucose response curve (0-5 hrs AUC) at 25 mg/kg, po after 48 hrs by glucometer. In a few lines:
as §1

For a further test, the system named is L6. As to the kind of experiment: Antihyperglycemic activity against rat L6 cells assessed as increase in glucose uptake by liquid scintillation counting. Also noted: concentration or dose not given beside the values. A digest of the protocol: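 L6 myoblasts were grown in DMEM with 10% FBS, then differentiated into myotubes for 7–8 days in 2% FBS. Myotubes were treated with compound at 10 or 50 µM for 18 h and washed in Krebs–Ringer HEPES. Uptake of 2-deoxy-[3H]-D-glucose (3 µCi, plus 20 µM unlabelled) was measured over 15 min. Non-specific uptake was taken with 10 µM cytochalasin B. Counts (cpm/well) were compared with controls.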

Test [3] relates to Rattus norvegicus. As to the kind of experiment: Antihyperglycemic activity against streptozotocin-induced Sprague-Dawley albino rat diabetic model assessed as reduction in blood glucose at 25 mg/kg, po after 24 hrs. Also noted: scale not given: the % may be the effect or the level left. In a few lines: as §1

Turning to `OC[C@H]1O[C@@H](c2c(O)ccc3cc(Cc4ccc(O)cc4)oc23)[C@H](O)[C@@H](O)[C@@H]1O`, the Activity came to 11.2% in the test with Rattus norvegicus [1] and 9.78% with Rattus norvegicus [2].
As to `CC(=O)c1c(O)cc(O)c([C@@H]2O[C@H](CO)[C@@H](O)[C@H](O)[C@H]2O)c1O`, the values for the Activity in the test on L6, in the test with Rattus norvegicus [1] and with Rattus norvegicus [2] were 15.3%, 20.9% and 18%, respectively.
As for `O=C1c2ccc(O)c([C@@H]3O[C@H](CO)[C@@H](O)[C@H](O)[C@H]3O)c2OC1(O)Cc1ccc(O)cc1` (stereo not given in full), the results for the Activity with Rattus norvegicus [1] and in the test with Rattus norvegicus [2] were 7.9% and 1.99%, respectively.
In the same order, the values of `COC(=O)c1c(O)cc(O)c([C@@H]2O[C@H](CO)[C@@H](O)[C@H](O)[C@H]2O)c1O` are 2.9% and 7.27%.
With `O=C1c2c(cc(O)c([C@@H]3O[C@H](CO)[C@@H](O)[C@H](O)[C@H]3O)c2O)OC(c2ccc(O)cc2)C1O` (stereo not given in full), the Activity with Rattus norvegicus [3], with Rattus norvegicus [1] and with Rattus norvegicus [2] was 23.8% throughout.
On to `COC(=O)c1c(O)c([C@@H]2O[C@H](CO)[C@@H](O)[C@H](O)[C@H]2O)c(O)c([C@@H]2O[C@H](CO)[C@@H](O)[C@H](O)[C@H]2O)c1O`, for which the Activity worked out at 10.8% in the test with L6, 7.78% in the test on Rattus norvegicus [1] and 11.5% in the test on Rattus norvegicus [2].
Turning to `O=C1c2c(cc(O)c([C@@H]3O[C@H](CO)[C@@H](O)[C@H](O)[C@H]3O)c2O)OC(c2ccc(O)c(O)c2)C1O` (stereo not given in full), the Activity with L6 is reported as 10.2%; in the test with Rattus norvegicus [1], 12.8%; with Rattus norvegicus [2], 17.6%.
On to `O=C(CC(O)c1ccc(O)c(O)c1)c1ccc(O)c([C@@H]2O[C@H](CO)[C@@H](O)[C@H](O)[C@H]2O)c1O` (stereo not given in full), for which the Activity with Rattus norvegicus [1] turned out to be 19.5%; in the test with Rattus norvegicus [2], 20%.
Turning to `OC[C@H]1O[C@@H](c2c(O)cccc2O)[C@H](O)[C@@H](O)[C@@H]1O`, the Activity with Rattus norvegicus [1] is 22.3%; with Rattus norvegicus [2], 12.7%.
Consider `O=C1Oc2c(ccc(O)c2[C@@H]2O[C@H](CO)[C@@H](O)[C@H](O)[C@H]2O)/C1=C\c1ccc(O)cc1`, for which the Activity with L6 is 16%; with Rattus norvegicus [1], 29%; in the test with Rattus norvegicus [2], 17.2%.
In the case of `CN(C)C(=N)NC(=N)N` [METFORMIN], the Activity with L6 came to 19.4%; in the test on Rattus norvegicus [1] it was 24.1%; in the test with Rattus norvegicus [2] it was 27.2%.
As to `O=c1c(O)c(-c2ccc(O)c(O)c2)oc2cc(O)c([C@@H]3O[C@H](CO)[C@@H](O)[C@H](O)[C@H]3O)c(O)c12`, the Activity in the test with Rattus norvegicus [1] came out at 8.56%; with Rattus norvegicus [2], 15.6%.
As to `O=C1CC(c2ccc(O)cc2)Oc2cc(O)c([C@@H]3O[C@H](CO)[C@@H](O)[C@H](O)[C@H]3O)c(O)c21` (stereo not given in full), the Activity is 12.2% in the test on L6, 15.1% in the test with Rattus norvegicus [1] and 8.41% in the test with Rattus norvegicus [2].
As for `O=C(CCc1ccccc1)c1c(O)cc(O)c([C@@H]2O[C@H](CO)[C@@H](O)[C@H](O)[C@H]2O)c1O`, the Activity in the test on Rattus norvegicus [3] is on record as 26.5%; in the test with L6, 11.6%; with Rattus norvegicus [1], 26.5%; in the test with Rattus norvegicus [2], 22.3%.
For `O=c1cc(-c2ccc(O)c(O)c2)oc2c([C@@H]3O[C@H](CO)[C@@H](O)[C@H](O)[C@H]3O)c(O)ccc12`, the Activity in the test with Rattus norvegicus [1] worked out at 16.1%; in the test on Rattus norvegicus [2], 14.3%.
For `O=c1c(O)c(-c2ccc(O)cc2)oc2cc(O)c([C@@H]3O[C@H](CO)[C@@H](O)[C@H](O)[C@H]3O)c(O)c12`, the Activity with L6 is recorded as 12.2%; with Rattus norvegicus [1], 23.5%; in the test with Rattus norvegicus [2], 16.7%.
For `COc1cc(OC)c([C@@H]2O[C@H](CO)[C@@H](O)[C@H](O)[C@H]2O)c(OC)c1C(=O)/C=C/c1ccc(C(C)C)cc1`, the Activity in the test on Rattus norvegicus [3] was found to be 33.6%; with Rattus norvegicus [1], 33.6%; in the test on Rattus norvegicus [2], 34.9%.
